Results as given in article PMC10416317 (Journal of medicinal chemistry, 2023).
Blank lines part the entries; values can stand above or below the compound they belong to.

What was measured:
SCoR2 [1] = target: T1, SCoR2 (Homo sapiens, UniProt P14550); assay: Differential scanning fluorimetry; assay type: binding; conditions: 5 μM SCoR2, 250 μM compound; SCoR2 alone 48.3 (buffer), 48.0 (1% DMSO)
T1 sequence (P14550 1-325): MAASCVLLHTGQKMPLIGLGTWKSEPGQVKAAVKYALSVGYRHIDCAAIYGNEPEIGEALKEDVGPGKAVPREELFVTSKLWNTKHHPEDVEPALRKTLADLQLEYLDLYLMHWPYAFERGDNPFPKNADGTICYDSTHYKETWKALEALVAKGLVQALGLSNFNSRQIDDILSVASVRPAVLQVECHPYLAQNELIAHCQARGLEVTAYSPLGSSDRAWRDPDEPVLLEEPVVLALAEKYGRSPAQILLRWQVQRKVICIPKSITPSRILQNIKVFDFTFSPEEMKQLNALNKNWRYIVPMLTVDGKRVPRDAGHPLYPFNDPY

SCoR2 (AKR1A1) = target: T2, SCoR2 (AKR1A1) (Homo sapiens, UniProt P14550); assay: Inhibition of DL-glyceraldehyde-metabolizing activity of purified SCoR2; assay type: biochemical; conditions: DL-glyceraldehyde as substrate, in vitro
T2 sequence (P14550 1-325): T1 sequence (P14550 1-325)
Summary of the method: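 Initial screen with recombinant human SCoR2 (C-terminal His tag, expressed in E. coli, Ni-NTA purified). The 1 ml cuvette held 20 nM SCoR2, 3 mM DL-glyceraldehyde and varying inhibitor in 50 mM phosphate pH 7.0. NADPH (100 μM) started the reaction, which ran 2 min. NADPH consumption slope was read spectrophotometrically and IC50 was obtained by curve fitting.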

AKR1B1 [2] = target: AKR1B1 (Homo sapiens, UniProt P15121); assay: Inhibition of methylglyoxylate-metabolizing activity of purified AKR1B1; assay type: biochemical; conditions: ratio of IC50 values
SCoR2 [3] = target: T3, SCoR2 (Mus musculus, UniProt Q9JII6); assay: SNO-CoA-metabolizing activity in kidneys of treated mice; assay type: in vivo
T3 sequence (Q9JII6 1-325): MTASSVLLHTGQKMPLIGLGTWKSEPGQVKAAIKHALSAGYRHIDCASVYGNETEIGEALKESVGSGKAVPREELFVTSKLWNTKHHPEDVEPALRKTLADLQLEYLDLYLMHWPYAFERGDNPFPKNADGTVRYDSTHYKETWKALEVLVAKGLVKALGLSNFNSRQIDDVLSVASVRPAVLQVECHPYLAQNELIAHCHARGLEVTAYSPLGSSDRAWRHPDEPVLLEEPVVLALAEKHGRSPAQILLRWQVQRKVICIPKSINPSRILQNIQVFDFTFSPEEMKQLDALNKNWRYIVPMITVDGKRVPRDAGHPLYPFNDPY
Summary of the method: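 Mice got test compound i.p. with DMSO vehicle or were fed compound-containing diet; SCoR2-knockout mice served as comparators. Kidneys were taken 18 h after a single 20–120 mg/kg dose, or 24 h after I/R surgery done 18 h post-dose. Tissue was homogenized in 50 mM phosphate pH 7.0, 150 mM NaCl, 100 μM EDTA/DTPA, then clarified (20,000xg, 4°C) and BCA-normalized. Lysate started reactions with 200 μM SNO-CoA and 100 μM NADPH; 2 min, triplicate.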

acute kidney injury = assay: Ischemia/reperfusion-induced AKI model in mice; assay type: in vivo; conditions: mouse I/R AKI
AKR1B1 [4] = target: AKR1B1 (Mus musculus, UniProt P45376); assay: Methylglyoxylate-metabolizing; assay type: in vivo; conditions: i.p. 120 mg/kg, 18h
SCoR2 [5] = target: T3, SCoR2; assay type: in vivo; conditions: i.p. 120 mg/kg, 18h
Summary of the method: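 Mice received test compound 120 mg/kg i.p. (vehicle DMSO); liver, lung, heart, brain and spleen were harvested 18 h later. Tissues were homogenized in 50 mM phosphate pH 7.0, 150 mM NaCl, 100 μM EDTA/DTPA, clarified at 20,000xg, 4°C, and protein measured by BCA. Lysate started reactions with 200 μM SNO-CoA and 100 μM NADPH in phosphate/EDTA/DTPA buffer; 2 min; triplicate; n≥3.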

[6] = diet with 125 mg/kg diet for 3 weeks or 12 weeks
[7] = 20 mg/kg i.p. 18 h before surgery, 24 h post-surgery

Melting temperature (Tm) of SCoR2, compound alone (SCoR2 [1]): 51.4 °C
SMILES: NC(=O)C1=CN([C@@H]2O[C@H](COP(=O)(O)OP(=O)(O)OC[C@H]3O[C@@H](n4cnc5c(N)ncnc54)[C@H](OP(=O)(O)O)[C@@H]3O)[C@@H](O)[C@H]2O)C=CC1 [NADPH]

Inhibition of SCoR2 / potency at SCoR2 (in words) (SCoR2 (AKR1A1)): inhibit
SMILES: CC(/C=C1\SC(=S)N(CC(=O)O)C1=O)=C\c1ccccc1 [epalrestat, reference compound]

Times more potent at AKR1B1 (vs SCoR2) (AKR1B1 [2]): 1.2
SNO-CoA-metabolic activity in kidneys following AKI (SCoR2 [3]; 20 mg/kg i.p. 18 h before AKI surgery, 24 h post-surgery): strongly inhibited
SCoR2 activity in the kidney on drug diet (SCoR2 [3]; [6]): potently inhibited
SMILES: O=C1NC(=O)C2(N1)c1cc(F)ccc1-c1ccc(F)cc12 [Imirestat, imirestat]
Protection against AKI (acute kidney injury; 20 mg/kg i.p. 18 h before surgery): does not protect against AKI
Blood urea nitrogen (BUN) vs DMSO-treated mice (acute kidney injury; [7]): the same
Serum creatinine vs DMSO-treated mice (acute kidney injury; [7]): the same
Protection against AKI (acute kidney injury; [6]): did not show protection against AKI

Inhibition of SCoR2 / potency at SCoR2 (in words) (SCoR2 (AKR1A1)): less potent
SMILES: O=C1NC(=O)C2(N1)c1ccccc1-c1ccccc12 [compound 2]

Activity of kidney AKR1B1 (AKR1B1 [4]): did not inhibit
Activity of SCoR2 in brain (SCoR2 [5]): not in brain
Activity of SCoR2 in heart (SCoR2 [5]): inhibited
Activity of SCoR2 in liver (SCoR2 [5]): inhibited
Activity of SCoR2 in lung (SCoR2 [5]): inhibited
Activity of SCoR2 in spleen (SCoR2 [5]): inhibited
SMILES: O=C1NC(=O)C2(N1)c1ccccc1-c1ccc(C3CC3)cc12 (centres unmarked) [5-1]
Protection against AKI (acute kidney injury; 120 mg/kg i.p. 18 h before surgery): protected against AKI
